We go through four compounds from ChEMBL document CHEMBL5136968, “Posttranslational modifications of α-conotoxins: sulfotyrosine and C-terminal amidation stabilise structures and increase acetylcholine receptor binding” (RSC Med Chem, 2021).

The nature of assay [1]: Displacement of [3H]-epibatidine from Aplysia californica Acetylcholine-binding protein measured after 1 hr by liquid scintillation counter. In a few lines: (§1)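 Recombinant AChBP expressed in E. coli (IPTG induction, 16 °C), coated onto wells at 1 ng μL−1. Incubated 1 h at 4 °C with [3H]-epibatidine (1 nM final) and increasing peptide in PBS with 0.05% BSA. Unbound ligand washed off; bound radioactivity counted by liquid scintillation. One-site competition fit gives Ki. Triplicate, three independent experiments; pKi as mean with 95% CI.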

For assay [2], the target named is Acetylcholine-binding protein (Lymnaea stagnalis, UniProt P58154). As to the kind of experiment: Displacement of [3H]-epibatidine from Lymnaea stagnalis Acetylcholine-binding protein measured after 1 hr by liquid scintillation counter. The gist of the method:
as §1

Positions of bridges follow the written chain, without caps; N, C: chain ends. Non-standard residues stand in square brackets, D forms with d. Residues, ends and D or L forms follow the SMILES beside them. sY = N[C@@H](Cc1ccc(OS(=O)(=O)O)cc1)C(=O)O A value given as a limit tells only on which side of the number the result lay.

Acetylcholine-binding protein, sequence (P58154 whole entry): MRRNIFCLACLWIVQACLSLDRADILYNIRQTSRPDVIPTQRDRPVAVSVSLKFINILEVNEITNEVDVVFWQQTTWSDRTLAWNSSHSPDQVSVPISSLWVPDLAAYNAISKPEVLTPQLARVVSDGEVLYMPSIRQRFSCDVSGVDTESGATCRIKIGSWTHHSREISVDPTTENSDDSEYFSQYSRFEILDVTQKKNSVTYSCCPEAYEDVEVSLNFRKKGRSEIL

Take `CC(C)C[C@@H]1NC(=O)[C@H](CO)NC(=O)[C@@H]2CSSC[C@@H](C(=O)O)NC(=O)[C@H](Cc3ccc(OS(=O)(=O)O)cc3)NC(=O)[C@H](CC(=O)O)NC(=O)[C@@H]3CCCN3C(=O)[C@H](CC(N)=O)NC(=O)[C@H](CC(N)=O)NC(=O)[C@H](C)NC(=O)[C@H](C)NC(=O)[C@H](CSSC[C@H](NC(=O)CN)C(=O)N2)NC(=O)[C@@H]2CCCN2C(=O)[C@@H]2CCCN2C1=O` (H-GCCSLPPCAANNPD[sY]C-OH; disulfide 2-8, 3-16): the pKi in assay [1] is listed as 8.33. In addition, the Ki in assay [2] was > 100 µM.
For `CC(C)C[C@@H]1NC(=O)[C@H](CO)NC(=O)[C@@H]2CSSC[C@@H](C(N)=O)NC(=O)[C@H](Cc3ccc(OS(=O)(=O)O)cc3)NC(=O)[C@H](CC(=O)O)NC(=O)[C@@H]3CCCN3C(=O)[C@H](CC(N)=O)NC(=O)[C@H](CC(N)=O)NC(=O)[C@H](C)NC(=O)[C@H](C)NC(=O)[C@H](CSSC[C@H](NC(=O)CN)C(=O)N2)NC(=O)[C@@H]2CCCN2C(=O)[C@@H]2CCCN2C1=O` (H-GCCSLPPCAANNPD[sY]C-NH2; disulfide 2-8, 3-16), in that order: 8.92 and 3.8 µM.
In the same order, the values of `CC(C)C[C@@H]1NC(=O)[C@H](CO)NC(=O)[C@@H]2CSSC[C@@H](C(N)=O)NC(=O)[C@H](Cc3ccc(O)cc3)NC(=O)[C@H](CC(=O)O)NC(=O)[C@@H]3CCCN3C(=O)[C@H](CC(N)=O)NC(=O)[C@H](CC(N)=O)NC(=O)[C@H](C)NC(=O)[C@H](C)NC(=O)[C@H](CSSC[C@H](NC(=O)CN)C(=O)N2)NC(=O)[C@@H]2CCCN2C(=O)[C@@H]2CCCN2C1=O` (H-GCCSLPPCAANNPDYC-NH2; disulfide 2-8, 3-16) are 8.85 and 9.12 µM.
For `CC(C)C[C@@H]1NC(=O)[C@H](CO)NC(=O)[C@@H]2CSSC[C@@H](C(=O)O)NC(=O)[C@H](Cc3ccc(O)cc3)NC(=O)[C@H](CC(=O)O)NC(=O)[C@@H]3CCCN3C(=O)[C@H](CC(N)=O)NC(=O)[C@H](CC(N)=O)NC(=O)[C@H](C)NC(=O)[C@H](C)NC(=O)[C@H](CSSC[C@H](NC(=O)CN)C(=O)N2)NC(=O)[C@@H]2CCCN2C(=O)[C@@H]2CCCN2C1=O` (H-GCCSLPPCAANNPDYC-OH; disulfide 2-8, 3-16), in that order: 7.51 and > 100 µM.

The term pKi denotes the negative decadic logarithm of the Ki, by convention in mol/L. The low end stands for a large Ki, the high end for a small Ki. What is called Ki is the dissociation constant of the complex between target and ligand, obtained from inhibition or displacement.
